Measurements reported in ChEMBL document CHEMBL1641377, “Discovery of novel, potent, selective, and orally active human glucagon receptor antagonists containing a pyrazole core” (Bioorg Med Chem Lett, 2011).
Calls of active or inactive are those of the source. The rule behind the calls is not given here.

What was measured:
[1] = biological target: T1, Gastric inhibitory polypeptide receptor (Homo sapiens, UniProt P48546); assay: Antagonist activity at human GIPR expressed in CHO cells assessed as inhibition of glucagon-induced cAMP accumulation; format: functional, cell-based
T1 sequence (P48546 whole entry): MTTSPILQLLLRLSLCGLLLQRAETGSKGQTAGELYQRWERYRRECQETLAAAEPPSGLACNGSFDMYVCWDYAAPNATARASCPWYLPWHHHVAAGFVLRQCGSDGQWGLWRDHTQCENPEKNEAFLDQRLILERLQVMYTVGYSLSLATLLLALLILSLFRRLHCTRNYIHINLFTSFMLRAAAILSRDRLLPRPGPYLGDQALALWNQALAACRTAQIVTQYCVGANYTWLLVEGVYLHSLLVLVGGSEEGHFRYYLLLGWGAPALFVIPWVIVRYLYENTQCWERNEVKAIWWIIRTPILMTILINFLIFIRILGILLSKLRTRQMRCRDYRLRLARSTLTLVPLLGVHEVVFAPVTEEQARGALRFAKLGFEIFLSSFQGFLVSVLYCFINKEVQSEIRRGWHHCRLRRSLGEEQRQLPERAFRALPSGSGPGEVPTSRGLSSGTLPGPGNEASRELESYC

Glucagon receptor [2] = biological target: T2, Glucagon receptor (Homo sapiens, UniProt P47871); assay: Displacement of [125I]glucagon from human GCGR expressed in CHO cells; format: cell-based
Outline: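 Binding inhibition of 125I-glucagon to human GCGR expressed in CHO cell membranes; IC50 reported, n given where replicated.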

Glucagon receptor [3] = biological target: T2, Glucagon receptor; assay: Antagonist activity at human GCGR expressed in CHO cells assessed as inhibition of glucagon-induced cAMP accumulation; format: functional, cell-based
Outline: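 Inhibition of glucagon-induced cAMP accumulation in CHO cells transfected with human GCGR; IC50 derived, n given where replicated.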

Mus musculus [4] = assay: Antidiabetic activity in transgenic mouse expressing human GCGR assessed as inhibition of glucagon-induced blood glucose excursion at 10 mg/kg, po administered 60 mins before glucagon challenge measured after 48 mins; format: functional, organism-based; set-up: dose 10 mg/kg
Outline: (§1)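 hGCGR transgenic mice (only functional receptor is human GCGR), 9 per group, given compound orally, then glucagon 15 µg/kg IP 60 min later (one arm dosed 30 mpk three hours before challenge); blood glucose monitored at 12, 24, 36 and 48 min after glucagon.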

[5] = biological target: T3, Gastric inhibitory polypeptide receptor (Homo sapiens) (UniProt P48546); assay: Antagonist activity at human GIPR expressed in CHO cells assessed as inhibition of glucagon-induced cAMP accumulation at 10 uM; format: functional, cell-based
T3 sequence (whole entry): T1 sequence (P48546 whole entry)

Mus musculus [6] = assay: Antidiabetic activity in transgenic mouse expressing human GCGR assessed as inhibition of glucagon-induced blood glucose excursion at 30 mg/kg, po administered 60 mins before glucagon challenge measured after 48 mins; format: functional, organism-based; set-up: dose 30 mg/kg; outline: as §1
[7] = Blood clearance in po dosed mouse; format: ADME, organism-based
[8] = Half life in po dosed mouse; format: ADME, organism-based; conditions: in vivo
Mus musculus [9] = assay: Dose normalized AUC in po dosed mouse; format: ADME, organism-based; conditions: in vivo

T2 sequence (P47871 whole entry): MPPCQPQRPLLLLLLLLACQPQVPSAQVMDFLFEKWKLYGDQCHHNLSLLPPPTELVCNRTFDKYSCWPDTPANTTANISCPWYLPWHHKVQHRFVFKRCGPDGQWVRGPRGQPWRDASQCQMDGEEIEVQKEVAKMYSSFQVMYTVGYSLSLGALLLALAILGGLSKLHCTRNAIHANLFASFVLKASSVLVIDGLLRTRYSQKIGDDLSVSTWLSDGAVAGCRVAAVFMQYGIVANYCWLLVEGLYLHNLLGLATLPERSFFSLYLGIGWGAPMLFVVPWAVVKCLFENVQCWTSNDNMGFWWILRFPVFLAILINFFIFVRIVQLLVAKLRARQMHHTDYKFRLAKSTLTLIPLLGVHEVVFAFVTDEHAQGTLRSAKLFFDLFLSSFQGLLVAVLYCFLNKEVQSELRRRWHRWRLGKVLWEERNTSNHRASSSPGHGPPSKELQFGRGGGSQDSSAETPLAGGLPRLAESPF

SMILES | IC50 [1] [nM] | IC50 (Glucagon receptor [2]) [nM] | inhibition [5] [%] | also measured
CC(C)(C)[C@H]1CC[C@H](c2cc(-c3ccc(OC(F)(F)F)cc3)nn2Cc2ccc(C(=O)Nc3nnn[nH]3)cc2)CC1 | 5700 | 63 |  | IC50 (Glucagon receptor [3]): 170 nM
O=C(NCc1nn[nH]n1)c1ccc(Cn2nc(-c3cc(Cl)cc(Cl)c3)cc2-c2ccc(OC(F)(F)F)cc2)cc1 |  |  |  | inhibition (Mus musculus [4]): inactive
O=C(O)CCNC(=O)c1ccc(Cn2nc(-c3ccc(OC(F)(F)F)cc3)cc2-c2ccc(OC(F)(F)F)cc2)cc1 |  | 490 |  | IC50 (Glucagon receptor [3]): 370 nM
O=C(O)CCNC(=O)c1ccc(Cc2cc(-c3ccc(OC(F)(F)F)cc3)n(C3CCCCC3)n2)cc1 |  | 1700 |  | 
CS(=O)(=O)c1ccc(-c2cc(-c3ccc(OC(F)(F)F)cc3)nn2Cc2ccc(C(=O)NCCC(=O)O)cc2)cc1 |  | 1200 | 31 | 
CC(c1ccc(Cl)cc1)c1cc(-c2ccc(OC(F)(F)F)cc2)nn1Cc1ccc(C(=O)Nc2nn[nH]n2)cc1 (stereo unspecified) |  | 520 | 21 | 
O=C(NCc1nnn[nH]1)c1ccc(Cn2nc(-c3cc(Cl)cc(Cl)c3)cc2-c2ccc(OC(F)(F)F)cc2)cc1 | > 10000 | 120 |  | 
CS(=O)(=O)c1ccc(-c2cc(-c3ccc(OC(F)(F)F)cc3)n(Cc3ccc(C(=O)Nc4nnn[nH]4)cc3)n2)cc1 |  | 570 |  | 
O=C(Nc1nn[nH]n1)c1ccc(Cc2cc(-c3ccc(OC(F)(F)F)cc3)n(C3CCCCC3)n2)cc1 |  | 2900 | 50 | 
O=C(O)CCNC(=O)c1ccc(Cc2cc(-c3ccc(OC(F)(F)F)cc3)nn2C2CCCCC2)cc1 |  | 2900 | 39 | 
O=C(Nc1nn[nH]n1)c1ccc(Cn2nc(C3CCCCC3)cc2-c2ccc(OC(F)(F)F)cc2)cc1 | 910 | 810 |  | 
O=C(O)CCNC(=O)c1ccc(Cc2cn(-c3ccc(OC(F)(F)F)cc3)nc2C2CCCCC2)cc1 | 7400 | 1200 |  | 
CC(c1ccc(C(=O)NCCC(=O)O)cc1)n1nc(-c2ccc(OC(F)(F)F)cc2)cc1-c1ccc(OC(F)(F)F)cc1 (stereo unspecified) |  | 250 | 46 | 
CS(=O)(=O)c1ccc(-c2cc(-c3ccc(OC(F)(F)F)cc3)nn2Cc2ccc(C(=O)Nc3nn[nH]n3)cc2)cc1 |  |  | 36 | 
CC(c1ccc(Cl)cc1)c1cc(-c2ccc(OC(F)(F)F)cc2)n(Cc2ccc(C(=O)NCCC(=O)O)cc2)n1 (stereo unspecified) |  | 2400 | 0 | 
O=C(O)CNC(=O)c1cccc(Cn2nc(-c3ccc(OC(F)(F)F)cc3)cc2-c2ccc(OC(F)(F)F)cc2)c1 |  | 2900 | 34 | 
CS(=O)(=O)c1ccc(-c2cc(-c3ccc(OC(F)(F)F)cc3)n(Cc3ccc(C(=O)Nc4nn[nH]n4)cc3)n2)cc1 |  |  | 45 | 
CS(=O)(=O)c1ccc(-c2cc(-c3ccc(OC(F)(F)F)cc3)nn2Cc2ccc(C(=O)Nc3nnn[nH]3)cc2)cc1 |  | 220 |  | 
O=C(NC[C@@H](O)C(=O)O)c1ccc(Cn2nc(-c3cc(Cl)cc(Cl)c3)cc2-c2ccc(OC(F)(F)F)cc2)cc1 | > 25000 | 28 |  | 
O=C(O)CCNC(=O)c1cccc(Cn2nc(-c3ccc(OC(F)(F)F)cc3)cc2-c2ccc(OC(F)(F)F)cc2)c1 |  | 330 | 73 | 
CC(C)(C)[C@H]1CC[C@H](N(Cc2ccc(C(=O)NCCC(=O)O)cc2)C(=O)Nc2ccc(OC(F)(F)F)cc2)CC1 | 1300 | 21 |  | IC50 (Glucagon receptor [3]): 140 nM
CC(C)(C)[C@H]1CC[C@H](c2cc(-c3ccc(OC(F)(F)F)cc3)nn2Cc2ccc(C(=O)Nc3nn[nH]n3)cc2)CC1 |  |  |  | inhibition (Mus musculus [4]): Active; inhibition (Mus musculus [6]): Active
O=C(Nc1nnn[nH]1)c1ccc(Cc2cn(-c3ccc(OC(F)(F)F)cc3)nc2C2CCCCC2)cc1 | > 10000 | 5300 |  | 
O=C(Nc1nn[nH]n1)c1ccc(Cn2nc(-c3cc(Cl)cc(Cl)c3)cc2-c2ccc(OC(F)(F)F)cc2)cc1 |  |  |  | inhibition (Mus musculus [4]): inactive; inhibition (Mus musculus [6]): Active
O=C(O)CCCNC(=O)c1ccc(Cn2nc(-c3ccc(OC(F)(F)F)cc3)cc2-c2ccc(OC(F)(F)F)cc2)cc1 |  | 1100 | 15 | 
O=C(Nc1nn[nH]n1)c1ccc(Cc2cc(-c3ccc(OC(F)(F)F)cc3)nn2C2CCCCC2)cc1 |  | 4200 | 42 | 
CN(CCC(=O)O)C(=O)c1ccc(Cn2nc(-c3ccc(OC(F)(F)F)cc3)cc2-c2ccc(OC(F)(F)F)cc2)cc1 |  | 7200 | 9 | 
CC(C)(C)[C@H]1CC[C@H](c2cc(-c3ccc(OC(F)(F)F)cc3)nn2Cc2ccc(C(=O)NCCC(=O)O)cc2)CC1 |  | 480 | 6 | 

The remaining compounds from weak to strong by IC50 (Glucagon receptor [2]), led by results:

IC50 [1] [nM] | IC50 (Glucagon receptor [2]) [nM] | inhibition [5] [%] | SMILES | also measured
> 20000 | 16000 |  | O=C(Nc1nn[nH]n1)c1ccc(Cc2cnn(-c3ccc(OC(F)(F)F)cc3)c2C2CCCCC2)cc1 | 
> 25000 | 7200 |  | O=C(O)CCNC(=O)c1ccc(Cc2cnn(-c3ccc(OC(F)(F)F)cc3)c2C2CCCCC2)cc1 | 
2800 | 3800 |  | O=C(O)CCNC(=O)c1ccc(Cn2nc(-c3ccc(OC(F)(F)F)cc3)cc2C2CCCCC2)cc1 | 
 | 3000 | -3 | O=C(O)CNC(=O)c1ccc(Cn2nc(-c3ccc(OC(F)(F)F)cc3)cc2-c2ccc(OC(F)(F)F)cc2)cc1 | IC50 (Glucagon receptor [3]): 1300 nM
 | 2700 | 43 | CS(=O)(=O)c1ccc(-c2cc(-c3ccc(OC(F)(F)F)cc3)n(Cc3ccc(C(=O)NCCC(=O)O)cc3)n2)cc1 | 
 | 1100 | 49 | O=C(O)CCCNC(=O)c1cccc(Cn2nc(-c3ccc(OC(F)(F)F)cc3)cc2-c2ccc(OC(F)(F)F)cc2)c1 | 
 | 1100 | 2 | O=C(Nc1nn[nH]n1)c1cccc(Cn2nc(-c3ccc(OC(F)(F)F)cc3)cc2-c2ccc(OC(F)(F)F)cc2)c1 | 
 | 730 | 22 | CC(c1ccc(Cl)cc1)c1cc(-c2ccc(OC(F)(F)F)cc2)nn1Cc1ccc(C(=O)NCCC(=O)O)cc1 (stereo unspecified) | 
 | 430 | 20 | CC(c1ccc(Cl)cc1)c1cc(-c2ccc(OC(F)(F)F)cc2)n(Cc2ccc(C(=O)Nc3nn[nH]n3)cc2)n1 (stereo unspecified) | 
6000 | 130 |  | CC(c1ccc(C(=O)Nc2nnn[nH]2)cc1)n1nc(-c2ccc(OC(F)(F)F)cc2)cc1-c1ccc(OC(F)(F)F)cc1 (stereo unspecified) | 
2100 | 120 |  | O=C(Nc1nn[nH]n1)c1ccc(Cn2nc(-c3ccc(OC(F)(F)F)cc3)cc2C2CCCCC2)cc1 | CL/F [7]: 8.2 mL/min/kg; half-life [8]: 2.7 h; AUC (Mus musculus [9]): 1.5 µM·kg·h/mg; IC50 (Glucagon receptor [3]): 160 nM
 | 95 | 21 | O=C(O)CCNC(=O)c1ccc(Cn2nc(-c3ccc(OC(F)(F)F)cc3)cc2-c2cc(Cl)cc(Cl)c2)cc1 | IC50 (Glucagon receptor [3]): 230 nM
 | 43 | 46 | O=C(Nc1nn[nH]n1)c1ccc(Cn2nc(-c3ccc(OC(F)(F)F)cc3)cc2-c2ccc(OC(F)(F)F)cc2)cc1 | inhibition (Mus musculus [4]): Active; inhibition (Mus musculus [6]): Active; IC50 (Glucagon receptor [3]): 47 nM
7100 | 39 |  | O=C(Nc1nnn[nH]1)c1ccc(Cn2nc(-c3cc(Cl)cc(Cl)c3)cc2-c2ccc(OC(F)(F)F)cc2)cc1 | IC50 (Glucagon receptor [3]): 44 nM
3000 | 36 |  | O=C(Nc1nnn[nH]1)c1ccc(Cn2nc(-c3ccc(OC(F)(F)F)cc3)cc2-c2cc(Cl)cc(Cl)c2)cc1 | IC50 (Glucagon receptor [3]): 35 nM
45 | 3.2 |  | CC(C)(C)[C@H]1CC[C@H](N(Cc2ccc(C(=O)Nc3nn[nH]n3)cc2)C(=O)Nc2ccc(OC(F)(F)F)cc2)CC1 | IC50 (Glucagon receptor [3]): 46 nM
